Laboratory results published in ChEMBL document CHEMBL4152381, “Discovery of Benzoazepinequinoline (BAQ) Derivatives as Novel, Potent, Orally Bioavailable Respiratory Syncytial Virus Fusion Inhibitors” (J Med Chem, 2018).

What was measured:
[1] = Therapeutic index, ratio of CC50 for human Hep2 cells to EC50 for inhibition of RSV long fusion protein assessed as protection against virus induced cytopathic effect in infected human Hep2 cells; format: toxicity, cell-based; conditions: HEp-2 cells, read-out: Ratio CC50/EC50
Outline: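 Index computed as CC50/EC50. CC50 came from uninfected HEp-2 cells and EC50 from 50% reduction of RSV Long CPE in HEp-2 cells (MOI 0.02). Both assays ran 5 days with serially diluted compound and a CCK-8 viability read-out.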

[2] = Cytotoxicity against human Hep2 cells assessed as decrease in cell viability after 5 days by CCK8 assay; format: cell-based; conditions: HEp-2 cells
Outline: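 Uninfected HEp-2 cells, seeded at 6000 per well, were cultured 5 days with serially diluted compound alongside the CPE assay. Viability was read by CCK-8, and CC50 was the concentration cytotoxic to 50% of cells.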

[3] = Intrinsic clearance in mouse liver microsomes; format: ADME, microsome; conditions: read-out: CLH
Outline: (§1)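 Intrinsic clearance was measured in human, rat or mouse liver microsomes and reported as scaled clearance.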

[4] = Intrinsic clearance in rat liver microsomes; format: ADME, microsome; conditions: read-out: CLH; outline: as §1
[5] = Intrinsic clearance in human liver microsomes; format: ADME, microsome; conditions: read-out: CLH; outline: as §1
[6] = Solubility of the compound by LYSA; format: physicochemical
Outline: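 Solubility measured by lyophilization solubility assay (LYSA), reported in μg/mL.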

[7] = Effective permeability of the compound by PAMPA; format: ADME; conditions: read-out: Peff
Outline: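 Parallel artificial membrane permeability assay, with permeability reported in 10−6 cm/s.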

[8] = Volume of distribution at steady state in Wistar-Han rat at 2 mg/kg, iv after 15 mins to 24 hrs by LC/MS/MS analysis; format: ADME, organism-based; conditions: in vivo, read-out: Vdss
Outline: (§2)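 Single-dose PK in male Wistar rats at 2 mg/kg iv and 10 mg/kg po. Plasma clearance, Vss, iv half-life, AUC and oral bioavailability were derived.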

[9] = Fraction unbound in mouse plasma; format: ADME, cell-free
[10] = Fraction unbound in human plasma; format: ADME, cell-free
[11] = Half life in Wistar-Han rat at 2 mg/kg, iv by LC/MS/MS analysis; format: ADME, organism-based; conditions: in vivo; outline: as §2
[12] = AUC (0 to infinity) in Wistar-Han rat at 2 mg/kg, iv after 15 mins to 24 hrs by LC/MS/MS analysis; format: ADME, organism-based; set-up: dose 2 mg/kg, route intravenous, time infinity; conditions: in vivo
[13] = Oral bioavailability in Wistar-Han rat at 10 mg/kg after 15 mins to 24 hrs by LC/MS/MS analysis; format: ADME, organism-based; conditions: in vivo; outline: as §2
[14] = Clearance in Wistar-Han rat at 2 mg/kg, iv after 15 mins to 24 hrs by LC/MS/MS analysis; format: ADME, organism-based; conditions: in vivo; outline: as §2

SMILES: NCCNc1cc(N2CCCc3ccccc3C2)nc2c(Cl)cccc12
- selectivity ratio [1]: 23
- CC50 at 120 h [2]: 25 µM

SMILES: Cc1ccc2nc(N3CCCc4ccc(F)cc4C3)cc(NCCN)c2c1
- CLint scaled [3]: 24 mL/min/kg
- selectivity ratio [1]: > 32
- CLint scaled [4]: 160 mL/min/kg
- CLint scaled [5]: 6 mL/min/kg
- CC50 at 120 h [2]: > 3.2 µM

SMILES: N=C(N)NCCNc1cc(N2CCc3ccccc3C2)nc2ccccc12
- selectivity ratio [1]: 43
- CC50 at 120 h [2]: > 100 µM

SMILES: NCCNc1cc(N2CCCc3ccccc3C2)nc2ccc(F)cc12
- selectivity ratio [1]: 5
- CC50 at 120 h [2]: 8 µM

SMILES: Cc1ccc2nc(N3CCS(=O)(=O)c4ccccc4C3)cc(NCCN)c2c1
- solubility [6]: > 466 µg/mL
- CLint scaled [3]: 1 mL/min/kg
- selectivity ratio [1]: 16500
- Papp [7]: 0.12 ×10⁻⁶ cm/s
- CLint scaled [4]: 8 mL/min/kg
- Vd [8]: 17 L/kg
- fraction unbound [9]: 0.08
- fraction unbound [10]: 0.078
- half-life [11]: 4.5 h
- AUC(0-inf) [12]: 346 ng·h/mL
- bioavailability [13]: 0%
- CLint scaled [5]: 5 mL/min/kg
- CC50 at 120 h [2]: 66 µM
- clearance [14]: 97 mL/min/kg

SMILES: NCCNc1cc(N2CCc3ccccc3C2)nc2ccccc12
- selectivity ratio [1]: 7
- CC50 at 120 h [2]: 15 µM

SMILES: OCC(O)CNc1cc(N2CCc3ccccc3C2)nc2ccccc12 (centres undefined)
- selectivity ratio [1]: 3
- CC50 at 120 h [2]: 66 µM

SMILES: Cc1ccc2nc(N3CCC(F)(F)c4ccccc4C3)cc(NCCN)c2c1
- selectivity ratio [1]: 106
- CC50 at 120 h [2]: 6.6 µM

SMILES: Cc1ccc2nc(N3CCS(=O)(=O)c4ccccc4C3)cc(NCCCN)c2c1
- selectivity ratio [1]: 21000
- CC50 at 120 h [2]: 21 µM

SMILES: Cc1ccc2nc(N3CC(=O)Nc4ccccc4C3)cc(NCCN)c2c1
- CLint scaled [3]: 11 mL/min/kg
- selectivity ratio [1]: 177
- CLint scaled [4]: 21 mL/min/kg
- CC50 at 120 h [2]: 55 µM

SMILES: NCCNc1cc(N2CCOc3ccccc3C2)nc2ccccc12
- CLint scaled [3]: 25 mL/min/kg
- selectivity ratio [1]: > 43
- CLint scaled [4]: 20 mL/min/kg
- CLint scaled [5]: 14 mL/min/kg
- CC50 at 120 h [2]: > 10 µM

SMILES: COc1ccc2nc(N3CCCc4ccccc4C3)cc(NCCN)c2c1
- selectivity ratio [1]: 15
- CC50 at 120 h [2]: 4.8 µM

SMILES: NC(=O)NCCNc1cc(N2CCc3ccccc3C2)nc2ccccc12
- selectivity ratio [1]: 5
- CC50 at 120 h [2]: 80 µM

SMILES: NCCNc1cc(N2CCCc3ccccc3C2)nc2ccc(Cl)cc12
- selectivity ratio [1]: > 27
- CC50 at 120 h [2]: > 3.2 µM

SMILES: NCC(O)CNc1cc(N2Cc3ccccc3C2)nc2ccccc12 (centres undefined)
- CC50 at 120 h [2]: 2.9 µM
